Compound activity: PubChem, several laboratories
PMI act hi M6P = human PMI activators, high substrate, primary screen, biochemical, fluorescence intensity, near-saturating mannose 6-phosphate; Mannose-6-phosphate isomerase (Homo sapiens), P34949; coupled PMI enzyme assay, resazurin fluorescence, 20 min; stronger effect = higher value; 1 = untreated enzyme, 0 = substrate-free blank; activation factor at 20 µM; 190,000 tested, 0.34% active;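 active = activation factor of 2 or more at 20 µM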
Target sequence (P34949 whole entry, looked up): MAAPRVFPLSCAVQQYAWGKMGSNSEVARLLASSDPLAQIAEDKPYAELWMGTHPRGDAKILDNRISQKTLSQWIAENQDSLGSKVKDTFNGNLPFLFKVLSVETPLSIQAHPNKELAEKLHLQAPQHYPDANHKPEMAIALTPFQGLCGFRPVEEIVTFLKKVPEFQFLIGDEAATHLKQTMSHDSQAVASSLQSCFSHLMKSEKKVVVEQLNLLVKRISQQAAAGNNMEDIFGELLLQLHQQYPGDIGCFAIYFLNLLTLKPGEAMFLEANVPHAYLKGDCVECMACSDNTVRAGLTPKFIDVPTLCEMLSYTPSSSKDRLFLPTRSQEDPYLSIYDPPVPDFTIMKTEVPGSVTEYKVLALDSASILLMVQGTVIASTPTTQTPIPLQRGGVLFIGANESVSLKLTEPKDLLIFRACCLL
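test system = human PMI in coupled enzyme assay | medium = HEPES-buffered pH 7.4 with magnesium and detergent | also added = 1.0 mM mannose-6-phosphate substrate with 0.22 mM NADP+ | compound = 20 µM single dose | times = 20 min incubation at room temperature | measured by = resorufin fluorescence (Ex 544/Em 590 nm) from resazurin via diaphorase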
PMI activator = activators of human PMI, primary screen, biochemical, fluorescence intensity, near-Km mannose 6-phosphate; Mannose-6-phosphate isomerase (Homo sapiens), P34949; purified human PMI, coupled resazurin fluorescence, 20 min; stronger effect = higher value; 1 = vehicle control, 0 substrate-free wells; activation factor at 20 µM; 190,000 tested, 0.005% active; AID 1214, 2008;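 active = activation factor of 2 or more at 20 µM, relative to plate controls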
Diaphorase inh = diaphorase inhibitors and chemical oxidizers, primary screen, counter-screen for diaphorase-coupled primary assays, biochemical, uHTS, resorufin fluorescence. diaphorase resazurin-to-resorufin fluorescence, NADH, 16 min; bacterial (C. kluyveri) enzyme, not human. inhibition, % at 20 µM. 190,000 tested, 0.69% active;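 active = primary screen inhibition at 20 µM above a set limit, cut at about 50% in these data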
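Detection: fluorescence of resorufin formed from resazurin, Ex 544/Em 590 nm; test system: Clostridium kluyveri diaphorase enzyme; amount: 0.14 U/mL diaphorase, enzyme working solution; times: 16-min room-temperature incubation before reading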
G6PDH counter = L. mesenteroides G6PDH inhibitors, counter-screen for G6PDH-coupled screening assays, biochemical, Leuconostoc mesenteroides enzyme; glucose-6-phosphate dehydrogenase [Leuconostoc mesenteroides]; Purified L. mesenteroides G6PDH, diaphorase/resazurin coupled fluorescence, 45 min; inhibition, % at 5 µM; 200,000 tested, 0.12% active; AID 1020, 2008; in the data active = inhibition above about 50%
Diaphorase act = compounds boosting diaphorase resazurin reduction – biochemical, uHTS, resorufin fluorescence, counter-screen for diaphorase-coupled primary assays, primary screen. Diaphorase/resazurin coupled assay, 16 min; stronger effect = higher value; 1 = vehicle wells, 0 = NADH-free wells. activation factor at 20 µM. 190,000 tested, 0.005% active. AID 1229, 2008;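 active = diaphorase activity raised at least twofold by the compound at 20 µM; inactive = activation factor below 2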
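Material: purified diaphorase enzyme from Clostridium kluyveri / Medium: HEPES pH 7.4 buffer with MgCl2 and Tween 20 / Schedule: enzyme reaction of 16 min at room temperature / Measured by: resorufin fluorescence, excitation 544 nm, emission 590 nm / Evaluation: rise in resorufin formation, marking diaphorase activation or chemical reduction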
DTT redox prof = compounds producing H2O2 with reducing agent – biochemical, NIH compound library profiling, artefact control for MLSCN library redox annotation, primary screen. DTT-dependent redox cycling H2O2, phenol red/HRP absorbance; 100% = 100 µM peroxide control, 0% = buffer. 200,000 tested, 0.03% active. activation, % at 10 µM;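 active = activation of at least 50% relative to the plate's high and low controls in the primary single-dose screen; inactive = activation below 50%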;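 also: compound incubated with DTT at 0.8 mM final as the reducing agent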
Each line names hits and unclear results; the compound was inactive in the other large screens. The list is not random: actives were taken first. Their share in the collection is about 1.1%.

CCOC(=O)c1c(C)n(C)c2cc(OCCN(CC)CC)ccc12	none
O=c1/c(=C\c2cc([N+](=O)[O-])cc([N+](=O)[O-])c2O)sc2nc3ccccc3n12	PMI act hi M6P 2.4, Diaphorase inh 50
CC(=O)Nc1ccccc1NS(=O)(=O)c1cccc([N+](=O)[O-])c1	none
CC(C)C(c1nnnn1C(C)(C)C)N1CCC(Cc2ccccc2)CC1 (stereo unspecified)	none
S=c1[nH]ncn1/N=C/c1ccc(Br)cc1	none
Cc1nn(-c2ccccc2)c(N2CCCC2)c1/C=N/NC(=O)c1ccccc1O	none
Cc1ccc(/C=N/n2c(-c3ccncc3)n[nH]c2=S)cc1	Diaphorase inh 59.9
S=C(Nc1ccc2nc(-c3ccccn3)c(-c3ccccn3)nc2c1)N1CCOCC1	Diaphorase inh 51, G6PDH counter 53
CCc1ccc(NC(=O)CCc2nc3ccccc3[nH]2)cc1	none
COC(=O)c1c(C)nc2nonc2c1N	none
COc1ccccc1C1Nc2cccc3cccc(c23)N1	Diaphorase inh 57
CCCc1c(C)nc2ccccc2c1SCCC#N	PMI act hi M6P 2.3
CC1=C(C#N)c2nc(N)c(C#N)c(C)c2/C1=C\c1ccc(-c2ccccc2C(=O)O)o1	Diaphorase inh 62
CC1(C)N([O-])C2=C(c3ccccc3C2=O)[N+](=O)C1(C)C	Diaphorase inh 67
Cc1[nH]c2ccccc2c1C(C[N+](=O)[O-])c1ccco1 (stereo unspecified)	Diaphorase inh 51.0
C/C(=N\NC(=O)c1ccc(Cl)cc1)c1ccc(Br)s1	none
CC(On1c(-c2ccccc2)nc2ccc(Cl)cc21)C(=O)O (stereo unspecified)	none
CCN(Cc1ccncc1)Cc1cn[nH]c1-c1cc(OC)c(OC)c(OC)c1	none
COc1cc(/C=C2\SC(c3ccc(C)cc3)=NC2=O)cc(OC)c1O	Diaphorase inh 66
Oc1ccc(N=C/C=C/c2cccc(Br)c2)cc1-c1nc2ccccc2s1	none
CC1CCc2sc(C(=O)N=Nc3c(O)[nH]c4ccccc34)cc2C1 (stereo unspecified)	none
Cc1ccc(-c2nnc(SCC(=O)NNC(=O)COc3cccc4ccccc34)n2C)cc1	none
Nc1ccc2c(c1)C(=O)C(=O)c1ccccc1-2	G6PDH counter 58.0
Cc1nc2c(C(=O)NCCC3=CCCCC3)c[nH]n2c(=O)c1Cl	Diaphorase inh 54
CC/C(=N/Nc1cccc(Cl)c1)c1cnnc(SC)n1	none
COc1ccc(NC(=O)CCC(=O)c2cccs2)cc1S(=O)(=O)Nc1ccc(Cl)cc1	Diaphorase inh 50
COc1ccc(C2Nc3cccc4cccc(c34)N2)cc1	Diaphorase inh 52
Fc1cccc(NC(=S)NNc2c3ccccc3nc3ccccc23)c1	PMI act hi M6P 2.1
Cn1c(C(=O)NC2CC2)cc2c(=O)n(C)c3ccccc3c21	none
NC(=S)N/N=C/c1cccc(O)c1O	Diaphorase inh 60, G6PDH counter 66
COCCn1c(=O)[nH]c(=O)c2c1nc(-c1cc(Br)c3c(c1)OCO3)n2Cc1ccccc1	none
CC(Nc1n[nH]c(=O)[nH]c1=O)C(=O)N/N=C/c1cccs1 (stereo unspecified)	none
CN1c2cccc3cccc(c23)N(C)C1c1cccs1	none
COc1ccc(C(=O)CSc2nnc(-c3ccco3)c(-c3ccco3)n2)cc1	Diaphorase inh 62
CCn1c(C)nc2cc(C(=O)N/N=C/c3cccc(O)c3O)ccc21	Diaphorase inh 72
CC(=O)c1ccc(NC(=O)CC2Nc3cccc4cccc(c34)NC2=O)cc1 (stereo unspecified)	Diaphorase inh 84
Cc1nn(C)cc1C1Nc2ccccc2C(=O)N1O (stereo unspecified)	PMI act hi M6P 2.2
S=c1[nH]ncn1/N=C/c1ccccc1	Diaphorase inh 60
O=C(Cc1ccccc1)NC(Nc1ccccc1)C(Cl)(Cl)Cl (stereo unspecified)	none
Cc1ccc(S(=O)(=O)Oc2ccc(/C=N/NC(=O)c3cccnc3)cc2)cc1	none
COc1ccc(NC(=O)Cn2cccc2)c(OC)c1	Diaphorase inh 74
Cc1ccc(S(=O)(=O)N=Nc2c(O)[nH]c3ccccc23)cc1C	PMI act hi M6P 2.2
Cc1nc2cc(-c3ccsc3-n3c(C)ccc3C)[nH]n2c(=O)c1Cl	Diaphorase inh 64
CCOC(=O)c1c(C)n(-c2ccc(C)cc2)c2c(C(C(C)=O)C(=O)O)c(Br)c(O)c(O)c12 (stereo unspecified)	Diaphorase inh 72
O=c1/c(=C/c2ccccn2)sc2nc3ccccc3n12	none
O=C(O)c1ccc(N/N=C/c2cccc(F)c2)cc1	PMI act hi M6P 2.9
O=[N+]([O-])c1c(NCCCO)cc(N2CCN(Cc3ccc4c(c3)OCO4)CC2)c2nonc12	none
O=C1CN(CC(=O)Nc2cccc(Cl)c2Cl)c2ccccc2N1	none
O=C(O)c1cc(C(=O)O)cc(-c2ccc(/C=c3/sc4nc5ccccc5n4c3=O)o2)c1	Diaphorase inh 98
Cn1ccnc1Sc1cc(NCCCO)c([N+](=O)[O-])c2nonc12	none
O=C(CC1NC(=O)NC1=O)Nc1ccccc1 (stereo unspecified)	none
O=C(Nc1ccc(Oc2ccc(C(F)(F)F)cn2)c(Cl)c1)C1CC1	none
COc1ccc(/C=N/NC(=O)c2nn(-c3ccc(Cl)cc3)c(=O)c3c(N)scc23)cc1	Diaphorase inh 50
O=C1CC(NNc2ccccc2)C(=O)N1c1ccccc1 (stereo unspecified)	PMI act hi M6P 2.5
COc1ccc(N=Cc2ccc(-c3ccccc3)o2)cc1	none
O=[N+]([O-])c1cc([N+](=O)[O-])c2cccnc2c1Oc1ccccc1O	Diaphorase inh 60
